# OX1R antag-1 – human HCRTR1 antagonism | O43613 | CHO/OX1R cells, Fluo-8 calcium fluorescence, orexin A | inhibition, % at 5 µM | 330,000 tested, 0.43% active | AID 434989;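 active means inhibition above its plate's threshold, mean inhibition of all tested compounds on the plate plus 3 SD, cut at about 37% in these data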;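 further: 0% = orexin A challenge wells and 100% = SB-334867-A antagonist wells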
# Target sequence (O43613 whole entry, looked up): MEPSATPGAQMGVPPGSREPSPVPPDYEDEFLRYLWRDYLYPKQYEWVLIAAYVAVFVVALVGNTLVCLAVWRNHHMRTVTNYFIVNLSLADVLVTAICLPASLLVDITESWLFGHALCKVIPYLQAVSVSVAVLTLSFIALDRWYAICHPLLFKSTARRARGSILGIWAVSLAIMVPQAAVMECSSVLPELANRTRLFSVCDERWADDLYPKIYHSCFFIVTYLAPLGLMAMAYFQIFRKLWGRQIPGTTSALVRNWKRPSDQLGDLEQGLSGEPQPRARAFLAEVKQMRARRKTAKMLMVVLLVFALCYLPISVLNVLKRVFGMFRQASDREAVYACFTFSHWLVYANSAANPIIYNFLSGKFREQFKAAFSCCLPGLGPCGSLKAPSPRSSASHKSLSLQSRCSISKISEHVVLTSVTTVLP
# TAAR1 ag – agonists of human TAAR1; AID 624467; CHO RD-HGA16 TAAR1, Fluo-8 calcium fluorescence; vehicle wells 0%, saturating PEA agonist 100%; 360,000 tested, 0.99% active; activation, % at 3 µM;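 active means activation above the mean activation of all test compounds in the run plus 3 SD, cut at about 38% in these data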
#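 System: CHO-derived RD-HGA16 cells with stable Gα16 and human TAAR1. Times: 17-24 h plating, Fluo-8 75 min 37 °C, 30 min RT. Measured by: calcium-sensitive Fluo-8 signal, excitation 470-495, emission 515-575 nm. Read-out basis: % activation relative to PEA EC100 response. Control set: DMSO and PEA EC100. Repeats: no replicates (n 1).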
# CHO parental Ca – counter-screen for OX1R antagonists: effect in parental CHO cells; inhibition, % at 5.6 µM; parental CHO-K1, ATP-induced calcium, Fluo-8 fluorescence; AID 463079; 330,000 tested, 0.63% active;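 active means inhibition above that plate's mean sample inhibition plus 3 SD, cut at about 26% in these data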;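 further: 0% = ATP-challenged DMSO wells and 100% = DMSO wells without ATP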
#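 Material: parental CHO cells / Compound: single nominal dose of 5.6 µM per compound / Signal: Fluo-8 fluorescence / Replicates: singlicate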
# TAAR1 antagonist – human TAAR1 antagonism | 360,000 tested, 1.5% active | Q96RJ0 | inhibition, % at 3 µM | AID 624466 | CHO RD-HGA16 TAAR1, Fluo-8 calcium fluorescence, antagonist;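 active means inhibition above a per-plate cutoff, the mean inhibition of test compounds on that plate plus 3 SD, cut at about 49% in these data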;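 further: 0% = DMSO plus EC80 beta-PEA response and 100% = DMSO alone without agonist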
#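 Material: CHO RD-HGA16 cells bearing hTAAR1; compound dosing: one-point dosing, 3 µM nominal final; schedule: dye loading 75 min at 37 °C, then 30 min room temperature; measured by: calcium fluorescence with Fluo-8; control set: vehicle and agonist controls; replication: n of 1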
# OX1R antag-2 – OX1R (human) antagonism | OX1R-expressing cells, FRET antagonist read-out | AID 485270 | O43613 | inhibition, % at 6.6 µM | 330,000 tested, 1.8% active; in the data active means inhibition mostly above about 38%, no sharp cut-off; inactive means mostly below about 40%;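 further: 0% = agonist challenge alone and 100% = reference antagonist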
# GPR7 antagonist – antagonists of human GPR7 (neuropeptides B/W receptor 1); P48145; GPR7-expressing cells, fluorescence antagonist assay; inhibition, % at 4.4 µM; 290,000 tested, 1.1% active; AID 1861; in the data active means inhibition above about 16%, passing the limit was not always enough;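 further: cells stimulated with the agonist NPW; 0% = agonist with vehicle and 100% = vehicle without agonist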
# OX1R HTRF confirm – confirmation of human orexin 1 receptor antagonists, HTRF format; shares compounds with OX1R antag-2; OX1R-expressing cells, HTRF antagonist assay; inhibition, % at 6.6 µM; 1,800 tested, 49% active; AID 492964; in the data active means inhibition above about 55%;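 further: CHO cells expressing OX1R stimulated with orexin A at about EC80; 0% = agonist challenge alone and 100% = reference antagonist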
# CHO-K1 HTRF cnt – signal in parental CHO-K1 cells, OX1R antagonist counter-screen | shares compounds with OX1R antag-2 | HTRF counterscreen | inhibition, % at 6.6 µM | 1,800 tested, 48% active | AID 493232; in the data active means inhibition above about 17%;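 further: 0% = agonist challenge with vehicle and 100% = vehicle alone without agonist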
# * hit, by the source's call; nt = no result given; + = active, no number. The list is not random: actives were taken first. Their share in the collection is about 4.5%.
SMILES,OX1R antag-1,TAAR1 ag,CHO parental Ca,TAAR1 antagonist,OX1R antag-2,GPR7 antagonist,OX1R HTRF confirm,CHO-K1 HTRF cnt
O=C(NCCN1CCOCC1)c1cc([N+](=O)[O-])cc([N+](=O)[O-])c1,-6,2,-11,-2,78*,-14,50,72*
CCCCNc1c(-c2cccc(SC3CCCCC3)c2)nc2ccc(Cl)cn12,-36,3,-40,26,29,nt,nt,nt
CCc1nnc(NS(=O)(=O)c2ccc(NCc3ccccc3O)cc2)s1,-3,-2,11,1,11,2,nt,nt
COc1ccc(NC(=O)COC(=O)Cn2cnc3ccccc32)cc1,-7,4,-4,-12,1,nt,nt,nt
CCN(CCCNC(=O)C1CCN(S(=O)(=O)c2cccc3nonc23)CC1)Cc1ccccc1,-16,13,-12,-2,92*,5,29,44*
O=C(c1cccs1)N1C[C@@H](O)[C@H](n2cc(-c3ccc(F)cc3)nn2)C[C@@H]1c1ccccc1,nt,1,nt,2,nt,nt,nt,nt
Cc1cccc(-n2nc([N+](=O)[O-])c(=NC3CCN(Cc4ccccc4)CC3)n2O)c1,-22,3,-17,-8,83*,-5,47,42*
Cc1nn(C)cc1/C=N/NC(=O)c1ccc2c(c1)OCO2,-8,4,0,-4,83*,19,10,9
O=C(Nc1nc(-c2ccccc2)c(C(=O)c2ccccc2)s1)c1ccc(S(=O)(=O)N2CCCC2)cc1,-9,11,-11,-9,17,-14,nt,nt
Cc1c(NC(=O)C(C)OC(=O)c2ccc([N+](=O)[O-])s2)c(=O)n(-c2ccccc2)n1C (stereo not drawn),-11,3,3,-2,118*,-9,71*,81*
O=C(COC(=O)c1cccc(O)c1)NC(=O)Cc1ccccc1,-4,20,7,16,14,-2,nt,nt
Cc1ccc(C(=O)c2c(C)oc3c2C(=O)C(=O)c2ccccc2-3)cc1,-7,nt,-31,nt,135*,13,70*,27*
Cc1ccc(SC/C(O)=C(\C#N)c2nc3ccccc3s2)cc1,2,7,-6,-4,72,4,nt,nt
Cn1nc(CSc2ccccc2)c(C=O)c1Cl,-17,-1,-9,15,34,-5,nt,nt
CC(C(=O)NCCN1C(=O)S/C(=C\c2cccnc2)C1=O)N1C(=O)c2ccccc2C1=O (stereo not drawn),-34,1,-14,2,79*,-6,64*,40*
Cc1ccc(/C=C2\SC(=O)N(CCC(=O)N3CCN(C)CC3)C2=O)cc1,-30,-2,-6,-7,126*,2,24,27*
O=c1[nH]c2ccc(Cl)cc2c(-c2ccccc2)c1[N+](=O)[O-],16,1,-15,5,81*,5,75*,6
N#Cc1cc2[nH]c3ccccc3c2[n+](-c2ccc([N+](=O)[O-])cc2)c1N,4,1,-5,-25,124*,11,32,38*
CC(=O)c1cccc(N=Cc2c(O)c3ccccc3oc2=O)c1,-22,-1,-8,4,21,-16,nt,nt
CCOP(=O)(OCC)C(NC(=O)c1cccs1)C(F)(F)F (stereo not drawn),-14,2,9,-6,6,8,nt,nt
O=C(O)CNc1ncccc1[N+](=O)[O-],-3,3,-12,-14,+,-2,32,46*
CS(=O)(=O)c1ccc(S(=O)CC(=O)Oc2ccc(Cl)cc2)c([N+](=O)[O-])c1 (stereo not drawn),-6,nt,-10,nt,116*,-11,40,38*
CCn1c(C)c(C(=O)O)c2cc(OC)c3ccccc3c21,-29,-2,-12,-1,99*,2,89*,5
COc1cc2nc(/C=C/c3cc(OC)c(OC)c(OC)c3)sc2cc1SC,24,0,-39,-11,79*,-8,84*,10
O=C(NCCc1ccccc1)C1CC(=O)N(C2CCCCC2)C1 (stereo not drawn),-7,7,-9,0,19,-7,nt,nt
SMILES,OX1R antag-1,TAAR1 ag,CHO parental Ca,TAAR1 antagonist,OX1R antag-2,GPR7 antagonist,OX1R HTRF confirm,CHO-K1 HTRF cnt
CC1(C)CC2(OC2c2ccccc2[N+](=O)[O-])C(=O)c2ccccc21 (stereo not drawn),nt,0,nt,13,nt,nt,nt,nt
Cc1cc(C(=O)Nc2cccc3cccnc23)ccc1[N+](=O)[O-],11,16,-28,-3,80*,6,56*,9
Nc1cc2c(cc1Cl)-c1ccc([N+](=O)[O-])cc1C2=NO,nt,2,nt,0,nt,nt,nt,nt
COc1ccccc1C1CCN(c2cc(O)ccc2[N+](=O)[O-])CC1,-2,3,-7,16,45,11,nt,nt
O=C(Nc1ccccn1)c1ccc2ccccc2n1,-3,-1,-18,2,86*,-7,68*,-5
O=C(NCc1cccc2ccsc12)c1cccs1,-17,12,-10,-3,9,nt,nt,nt
CCN1C(=O)c2ccc(C(=O)Nc3nccs3)cc2C1=O,-13,3,-23,17,90*,-12,29,29*
CCOC(=O)c1csc(-c2ccc([N+](=O)[O-])cc2)n1,0,0,-5,-15,104*,-3,40,44*
COc1cc(/C=C2\SC(=Nc3ccccc3)N(CCc3c[nH]c4ccccc34)C2=O)ccc1OC(C)C(=O)O (stereo not drawn),5,0,6,13,19,-5,nt,nt
Brc1ccccc1C1Cc2nnccc2CN1 (stereo not drawn),nt,1,nt,5,nt,nt,nt,nt
c1ccc2c(-c3nc4ncccc4o3)cccc2c1,-7,22,-18,8,90*,-7,89*,10
O=C1NC(=O)/C(=C/c2cc3c(cc2Br)OCO3)S1,4,3,-7,-1,31,-15,nt,nt
CCC(=O)N1CCc2cc(-c3csc(NC(=O)c4ccco4)n3)ccc21,22,3,-9,26,94*,-2,66*,9
CC(C)Oc1ccc(OCCSc2nc3ccccc3n2CC(=O)O)cc1,-8,3,-7,2,9,-4,nt,nt
CCCn1c(/C=C/c2cc[n+](C)cc2)nc2ccccc21,10,4,0,-14,78*,-10,50,47*
COCCNC(=O)c1ccc2c(c1)S(=O)(=O)c1ccccc1C2=O,-5,9,0,8,86*,nt,54,84*
O=C(OCC#CCSc1nnc(-c2ccc([N+](=O)[O-])cc2)o1)c1cccs1,-10,7,-7,29,87*,-4,51,30*
